Bioassay records (PubChem)
Most compounds without a hit are left out; they make up all but 2.6% or so of the library.
T cell modulator: modulators of CD8 T cell-vesicle binding, primary screen, mouse 2C CD8+ T cells, flow cytometry. 2C CD8+ T cell-vesicle binding; active compounds read low. hit rate 0.068% among 330,000. response (vesicle binding), % at 7 µM;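 active = response, share of CD8 T cells binding vesicles, and their 90th percentile fluorescence all below set limits, cut at about 80% in these data, passing the limit was not always enough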;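 also: values below 100% mean blocked vesicle binding to the CD8+ T cells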
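Material: murine 2C transgenic CD8+ T lymphocytes / Also added: QL9-peptide-loaded Drosophila micro-vesicles bearing Ld, ICAM-1 and B7-1 / Schedule: binding step 1.5 h, 37 °C, antibody labelling 20 min, ice / Signal: flow cytometry, PE anti-B7-1 (FL2) versus Alexa647 anti-CD8 (FL8), PFA-fixed / Evaluation: percent CD8+ FL2 mean versus row control / Benchmarks: naked versus QL9-loaded vesicles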
MC4R ag barr: MC4R agonists recruiting beta-arrestin, primary screen, cell-based, luminescence, agonist arm of biased-ligand search; Melanocortin receptor 4 (Homo sapiens), P32245; U2OS MC4R beta-arrestin complementation; percent of melanotan II response, DMSO zero; activation, % at 8.9 µM; hit rate 0.98% among 360,000;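 active = activation above a per-plate cutoff, the mean activation of sample wells on that plate plus 3 SD, cut at about 8% in these data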
Target sequence (P32245 whole entry, looked up): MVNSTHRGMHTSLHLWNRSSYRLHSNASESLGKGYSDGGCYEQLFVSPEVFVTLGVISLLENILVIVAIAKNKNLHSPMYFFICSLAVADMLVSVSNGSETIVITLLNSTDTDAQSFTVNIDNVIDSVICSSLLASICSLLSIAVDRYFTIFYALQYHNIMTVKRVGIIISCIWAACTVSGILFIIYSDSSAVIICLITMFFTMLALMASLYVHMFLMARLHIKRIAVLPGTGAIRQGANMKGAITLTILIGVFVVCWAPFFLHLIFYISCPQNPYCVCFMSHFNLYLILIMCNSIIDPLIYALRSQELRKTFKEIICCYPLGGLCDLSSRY
Exocytosis inh: LAMP-1 surface exposure blockers, TALL-104 cells – cell-based, flow cytometry, MLPCN library, primary screen; TALL-104 LAMP-1 surface exposure; cells stimulated with thapsigargin and PMA; hit rate 0.66% among 360,000; inhibition, % at 10 µM;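 active = inhibition above about 55%, limit read from the data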
EP2 modulator: EP2 receptor modulators, cAMP readout, primary screen, cell-based, HTRF cAMP, PGE2 stimulation. Prostaglandin E2 receptor EP2 subtype (Homo sapiens), P43116. EP2-expressing cells, cAMP HTRF FRET, PGE2 co-stimulation. induction, % at 25 µM. hit rate 0.83% among 260,000;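 active = compounds whose cAMP rise, as percent of the full-agonist control response, exceeds 60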;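 also: rat C6 glioma line stably carrying human EP2 under a CMV promoter; the protocol text gives 20 µM as final concentration; 100% = response of wells given 1 µM PGE2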
EP2 antag: human EP2 receptor antagonists, primary screen, TR-FRET cAMP, C6 glioma cells; hit rate 0.52% among 260,000; inhibition, % at 25 µM; C6 glioma cells expressing human EP2; cells stimulated with saturating PGE2; Prostaglandin E2 receptor EP2 subtype (Homo sapiens), P43116; AID 1422, 2008;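 active = percent inhibition above 40 after rounding to a whole number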;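 also: rat C6 glioma host cells with rolipram phosphodiesterase inhibitor present; the protocol text gives 20 µM as final concentration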
MC4R antag cAMP: MC4R antagonists of cAMP signaling, primary screen, cell-based, TR-FRET, antagonist arm of biased-ligand search. Melanocortin receptor 4 (Homo sapiens), P32245. MC4R-expressing cells, MTII-stimulated cAMP, LANCE TR-FRET. inhibition, % at 6.5 µM. hit rate 0.48% among 360,000;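 active = inhibition above its plate's cutoff, the mean of tested wells on that plate plus 3 SD, cut at about 29% in these data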;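 also: 0% = Melanotan II alone and 100% = Melanotan II plus saturating MCL0020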
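Assay system: U2OS cells stably expressing human melanocortin 4 receptor (MC4R) / Dosing: 6.5 µM / Timing: compound 30 min, challenge 1 h, detection 1 h / Measured by: Eu-cAMP/anti-cAMP TR-FRET, emission 671 nm / Replicates: singlicate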
* = called active by the depositor; i = inactive; / = no result shown.

SMILES	T cell modulator	MC4R ag barr	Exocytosis inh	EP2 modulator	EP2 antag	MC4R antag cAMP
CC(=O)c1ccc(S(=O)(=O)N2CCC(Nc3nc(C)cc(=O)[nH]3)CC2)cc1	/	/	/	0	5	/
CCN(CC)CCN(C(=O)c1ccc2c(c1)CCCC2)c1nc2cc(OC)c(OC)cc2s1	382	0	56*	/	/	2
CC(C)N1C(=O)/C(=C\c2nc3ccccc3c(=O)[nH]2)c2ccccc21	296	0	98*	-1	13	-5
COc1ccc2c(c1)-c1c(sn(-c3ccc(OC)c(OC)c3)c1=S)C(C)(C)N2	70*	-2	66*	35	11	8
O=Cc1cc(N=Nc2ccccc2Cl)ccc1O	196	-2	62*	55	7	14
CCCn1nc(NC(=O)COC)c2cc3cccc(C)c3nc21	104	0	2	/	/	-2
CCCCC(=O)NCc1ccc(Cl)cc1	101	0	-1	20	2	6
O=C(CN(C1CCCCC1)S(=O)(=O)c1ccc(F)cc1)N1CCCCC1	/	/	/	18	6	/
Cc1ccc2[nH]c(=O)c(CN(Cc3ccco3)Cc3nnnn3C3CCCCC3)cc2c1	/	/	/	52	5	/
C[C@]12CC[C@H]3[C@@H](CCC4=CC(=O)CC[C@@]43C)[C@@H]1CC[C@@H]2C(=O)CO	864	-2	-5	-1	13	8
Nc1nc2c(nc(Br)n2C2OC3COP(=O)(O)O[C@@H]3C2O)c(=O)[nH]1 (some centres not stated)	/	/	/	11	10	/
CN(Cc1ccccc1)C(=O)c1ccc2sc([C@@H]3O[C@H](CO)[C@H](O)[C@H](O)[C@H]3O)nc2c1	/	-1	-4	/	/	5
NC(=O)CN1CCC2(CC1)CC(=O)c1cc(Cl)ccc1O2	/	/	/	-51	10	/
O=C(COC(=O)/C=C/c1cccc(C(F)(F)F)c1)NCc1ccccc1	852	-2	3	0	3	6
CCCCCC1C(C(=O)OCC)C(=O)NC1(C(=O)OCC)C(=O)OCC (configuration not stated)	/	2	95*	/	/	-1
O=C1c2ccccc2C(=O)c2c(Nc3ccc4c5c(cccc35)C(=O)c3ccccc3-4)cccc21	/	/	/	19	43*	/
Cc1ccc(C(=O)CSc2nc3cc4c(cc3cc2C)OCO4)cc1	/	/	/	-23	7	/
CC[n+]1c(/C=C/c2ccc(N(C)C)cc2)ccc2ccccc21	521	-3	-4	-49	66*	-36
COc1cc2c(cc1OC)C(=O)N1[C@H]3c4ccccc4OC[C@@H]3[C@H](c3ccccc3)[C@]1(C)C(=O)N2	510	0	65*	/	/	12
COc1cccc(CNc2ccc(N3CCC(C)CC3)cc2)c1OC	416	0	-2	19	8	-1
CC(C)NCC(O)c1ccc(O)c(O)c1 (configuration not stated)	241	2	-7	76*	12	-9
CCc1ccc2c(c1)cc(CN(C(=S)Nc1cccc(C)c1)C1CC1)c1nnnn12	377	13*	0	22	5	-10
Cc1ccc(C)c(OCCCNCc2ccccc2)c1	649	7	22	/	/	17
CC(Sc1nnc(-c2ccc(O)cc2)o1)C(=O)Nc1cccc2ccccc12 (configuration not stated)	137	-2	-1	-35	10	11
COc1cc2c(cc1OC)CN(CCC(C)c1ccc(Cl)cc1)CC2 (configuration not stated)	641	3	65*	/	/	3
SMILES	T cell modulator	MC4R ag barr	Exocytosis inh	EP2 modulator	EP2 antag	MC4R antag cAMP
N#CCCS(=O)(=O)c1nnnn1-c1ccccc1	437	/	/	/	16	/
O=C1c2cc(Cl)ccc2OC2(CCNCC2)C12CC(c1ccc(Cl)cc1)=NO2 (configuration not stated)	/	3	4	-2	7	1
Cc1cc(S(=O)(=O)N2CCN(Cc3ccccc3)CC2)c(C)s1	74*	0	0	5	4	7
COc1ccc(/C(O)=C2/C(=O)C(=O)N(Cc3cccnc3)C2c2ccco2)cc1OC (configuration not stated)	48*	-2	-1	13	12	1
O=C(Nn1c(COc2ccccc2)nc2ccccc2c1=O)C(Cl)(Cl)Cl	180	0	79*	/	/	-7
CN(C)CCNC(=O)C(=O)NCC1CCCO1 (configuration not stated)	/	/	/	-5	11	/
CC(=O)Nc1ccc(NC2=Nc3ccccc3N3C2=Nc2c(c(C)nn2-c2ccccc2)C3c2ccccc2)cc1 (configuration not stated)	379	0	58*	6	26	5
COc1ccc(C(=O)OCC(=O)Nc2ccc(Cl)cn2)cc1	319	8.8*	-2	-24	7	3
CCc1ccc(Cn2nnc(C(=O)Nc3ccc(OC)cc3OC)c2N)cc1	60	0	2	6	6	-8
CC(=O)Nc1ccc(N2CCCCC2)c(C(=O)Nc2cccc(C)c2)c1	554	2	-2	62*	13	0
CN1C[C@H](c2ccccc2)C(O)([C@]2(c3ccccc3)CN(C)C[C@H](c3ccccc3)C2=O)[C@H](c2ccccc2)C1 (some centres not stated)	/	/	/	21	40*	/
COc1cc(/C=C(/C#N)C(=O)NC(C)c2ccccc2)cc(OC)c1O (configuration not stated)	181	1	-4	/	/	10
O=C(COc1ccc(-c2ccccc2)cc1)N/N=C/c1ccccc1Br	93	6	-1	-30	8	5
